Measurements gathered from unrelated publications.
Compare with care: the assays were run in different laboratories.
Observed: cell growth or viability

O=c1c(O[C@@H]2O[C@H](CO)[C@@H](O)[C@H](O)[C@H]2O)c(-c2ccc(O)cc2)oc2cc(O)cc(O)c12  IC50 (RD; WST-1): 48.8 µM
Nc1nc(F)nc2c1ncn2[C@@H]1O[C@H](CO)[C@@H](O)[C@@H]1O  CC50 (LLC-MK2; 5 days): 54.1 µM
CC=C1[C@H]2C=C(C)C[C@]1(N(C)C)c1ccc(OC)nc1C2  cell death (IMR-90; MTT; 100 µM; 24 h): 5.5%
Nc1nc(F)nc2c1ncn2[C@@H]1O[C@H](COP(=O)(O)O)[C@@H](O)[C@@H]1O  CC50 (LLC-MK2; 5 days): 60.6 µM
CC(C)(C)NC(=O)N[C@H](C(=O)N1C[C@H]2[C@@H]([C@H]1C(=O)NC(CC1CCC1)C(=O)C(N)=O)C2(C)C)C(C)(C)C (some centres unmarked)  CC50 (Caco-2; neutral red; 48 h): > 100 µM
COc1ccc(C[C@H](NC(=O)[C@H](C)NC(=O)CN2CCOCC2)C(=O)N[C@@H](Cc2ccccc2)C(=O)C(=O)Nc2ccccc2)cc1  CC50 (Caco-2; ATP luminescence; 48 h): 16.2 µM
CC=C1[C@H]2C=C(C)C[C@]1(N)c1cc(CC)c(=O)[nH]c1C2  cell death (IMR-90; MTT; 100 µM; 24 h): 2.2%
CC(C)C[C@@H](C=O)NC(=O)[C@H](CC(C)C)NC(=O)[C@H](CC(C)C)NC(=O)OCc1ccccc1  CC50 (Caco-2; neutral red; 48 h): < 0.15 µM
